Experiment: Toxicity liver stage against HepG2, at 10uM
Type: cell-based
Parameters: test concentration 10 uM, cell line HepG2-A16-CD81EGFP
Settings: human, HepG2-A16-CD81EGFP cells; read-out: INHIBITION
Outline: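 Uninfected HepG2-A16-CD81EGFP cells, 3 × 10^3 per well, 1536-well, plated on prespotted compound at 10 μM final, parasite-free screening media added to match infected plates; puromycin 10 μM positive, DMSO 0.5% negative; run in parallel with 48 h PbLuc assay at 37 °C, 5% CO2; viability by CellTiter-Glo luminescence, normalized to controls.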

| Structure (SMILES) | cytotoxicity at 10 µM |
| --- | --- |
| COc1ccc(CNC[C@H]2COCc3nc4cccnc4n32)cc1 | -0.61% |
| CC(=O)N1CC[C@H]2CC(=O)N(C3CC3)CC[C@H]2C1 | -0.434% |
| Cc1occc(=O)c1OCc1noc(C(=O)NC2CCCC2)n1 | 0.618% |
| COc1cc2c(cc1OC)C(=O)C(Sc1nncn1C)C2 (centres undefined) | -5.65% |
| Cc1cc(C(=O)Nc2n[nH]c(C3CC3)n2)c2c(C)noc2n1 | -1.86% |
| CC(=O)c1c(C)nn(CC(=O)Nc2ccc(Br)cc2)c1C | -9.87% |
| Cc1nccn1-c1ccc(=O)n(CCNC(=O)c2c(F)cccc2Cl)n1 | -9.98% |
| COc1ccc(OC)c(-c2cc(C(=O)NCC3(CO)CC3)n(C)n2)c1 | -2.46% |
| O=C(O)CC(CC(=O)NCCc1cccs1)c1cccs1 (centres undefined) | -11.4% |
| COc1c2ccc(C(=O)NCCCn3ncccc3=O)cc2nn1C | 0.905% |
| Cc1occc1C(=O)N1CCn2c(Cn3cncn3)cnc2C1C (centres undefined) | -5.17% |
| CC(C)CCN1C2(CCN(C(=O)N(C)C)C2)c2ccccc2S1(=O)=O (centres undefined) | 2.11% |
| Cc1cccc(C(=O)N2CCC3(CC(C(=O)N(C)C(C)C)=NO3)C2)c1 (centres undefined) | -127% |
| CCOC(=O)N1CCN(c2nc(NCCO)c3ccccc3n2)CC1 | -1.32% |
| Cc1ccc(N2N=C(C(=O)O)S(=O)(=O)c3cccnc32)cc1 | -8.87% |
| CC(C)n1[nH]c(=O)c2c1NC(=O)CSC2c1ccc(OCC(N)=O)cc1 (centres undefined) | 8.46% |
| c1ccc(O[C@H]2CC[C@H]3[C@H]2OCCN3Cc2nccs2)nc1 | -12.6% |
| c1nc2c(c(C3CC3)n1)CCN(Cc1ccoc1)CC2 | -22.7% |
| CC(C(=O)N1CCN(c2ccc(F)cc2)CC1)n1cc(Br)cn1 (centres undefined) | 9.35% |
| COCCNC(=O)CN1CC=C(n2c(C)nc(=O)c3ccccc32)CC1 | -5.45% |
| CC(=O)N1CCCC1(C(=O)N1CCCC1)c1cnccn1 (centres undefined) | 0.142% |
| Cn1cnc(NC(=O)C2CC(=O)N(c3cccc(F)c3)C2)n1 (centres undefined) | 4.28% |
| Cc1ccc(S(=O)(=O)N2CC[C@@H]3C[C@H](NC(=O)c4n[nH]cc4Cl)[C@@H]32)cc1 | 4.31% |
| COCC(=O)N[C@@H]1CN(Cc2c[nH]nc2-c2cccs2)C[C@H]1O | 1.48% |
| COc1ncc(CN2CCCC(c3[nH]ncc3S(C)(=O)=O)C2)cn1 (centres undefined) | 7.24% |
| COCCOCCSc1nnc(Cc2ccccc2F)o1 | 14.5% |
| CCN(CCO)Cc1ccc(Br)c2cccnc12 | 1.95% |

| Structure (SMILES) | cytotoxicity at 10 µM |
| --- | --- |
| Cc1nccn1-c1ccc(NS(=O)(=O)c2cccnc2)cn1 | -4.73% |
| CCn1ccnc1CN1CCCN(C(=O)C2(C#N)CCCCC2)CC1 | 3.75% |
| O=c1[nH]c(=O)n(CC(O)c2ccccc2Cl)cc1Cl (centres undefined) | 9.71% |
| Cc1ccc(C(=O)N2CCN(c3ncnc4nc(N)ccc34)CC2)o1 | 7.55% |
| Cc1nnc(C(C)N2CCN(Cc3noc(C(C)(C)C)n3)CC2)o1 (centres undefined) | -13.3% |
| CC1CN(C)CCN1C(=O)c1cccn1Cc1cccs1 (centres undefined) | -14.1% |
| Cc1ccc(S(=O)(=O)N(C)CC(C)O)c(F)c1 (centres undefined) | -11.4% |
| CC(C)CC(CCO)CNC(=O)N1CCOC2(CCCC2)C1 (centres undefined) | 6.37% |
| CCc1noc(C(C)N2CCN(CCc3ccncc3)CC2)n1 (centres undefined) | 1.6% |
| Cc1ccc(C(NC(=O)CN2CCc3c(ncn3C)C2)C2CC2)cc1 (centres undefined) | -2.43% |
| CCc1ncnc(N2CCOCC2CCO)c1F (centres undefined) | -2.56% |
| Cc1nnc(NCC2(c3ccccc3)CCOCC2)c(C#N)c1C | 7.35% |
| Cc1ccc(CNC(=O)NC2CCCN(c3ncccn3)C2)cn1 (centres undefined) | 3.08% |
| CN(Cc1nccn1CC(F)(F)F)C(=O)c1ccc2c(c1)OCO2 | 1.09% |
| COCCCn1ccc(NC(=O)NCCCNc2ccccc2)n1 | 4.97% |
| Cc1ncsc1CNC(=O)N1CCN(Cc2ccccc2)CC1C (centres undefined) | -131% |
| Cn1nnc2c1CCN(C(C(=O)N1CCCCC1)c1ccccc1)C2 (centres undefined) | -2.56% |
| O=c1oc2ccccc2n1CCCN1CCCC1c1ccc(O)cc1 (centres undefined) | 7.87% |
| O=C(CCn1nnc2ccccc2c1=O)N(CC1CCOC1)C1CC1 (centres undefined) | -8.5% |
| COCCn1cc(NCc2cn(C)nc2-c2ccncc2)cn1 | 2.03% |
| c1cnn(CCNCCCOc2ccc3c(c2)OCO3)c1 | 7.61% |
| Cc1cccc(N2CCN(C(=O)Cc3ccccc3O)C(C)C2)n1 (centres undefined) | 13.5% |
| c1ccc2[nH]c(C3CCN(Cc4nnc(C5CC5)o4)CC3)nc2c1 | 0.152% |
| COc1cc(C)nc(N2CCN(C(=O)CCc3nccs3)CC2)n1 | -15.8% |
| c1ccc(CO[C@@H]2CN(Cc3ccoc3)[C@@H]3COC[C@@H]32)nc1 | -105% |
| CCN(Cc1nccn1C)C(=O)c1ccc(NCc2ccccc2)nc1 | -14.3% |
| O=C(c1ccc[nH]1)N1CCc2ccc(S(=O)(=O)N3CCOCC3)cc2C1 | 3.99% |

From ChEMBL document CHEMBL4513216, “Probing the Open Global Health Chemical Diversity Library for Multistage-Active Starting Points for Next-Generation Antimalarials” (ACS Infect Dis, 2020)
